Experimental data: ChEMBL document CHEMBL2396638, “Structure-activity relationship studies and sleep-promoting activity of novel 1-chloro-5,6,7,8-tetrahydroimidazo[1,5-a]pyrazine derivatives as dual orexin receptor antagonists. Part 2” (Bioorg Med Chem Lett, 2013)

Tests used:
[1] = biological target: T1, Orexin/Hypocretin receptor type 1 (Homo sapiens, UniProt O43613); assay: Antagonist activity at human OX1R expressed in CHO cells assessed as inhibition of calcium mobilization by FLIPR assay; assay type: functional, cell-based
T1 sequence (O43613 whole entry): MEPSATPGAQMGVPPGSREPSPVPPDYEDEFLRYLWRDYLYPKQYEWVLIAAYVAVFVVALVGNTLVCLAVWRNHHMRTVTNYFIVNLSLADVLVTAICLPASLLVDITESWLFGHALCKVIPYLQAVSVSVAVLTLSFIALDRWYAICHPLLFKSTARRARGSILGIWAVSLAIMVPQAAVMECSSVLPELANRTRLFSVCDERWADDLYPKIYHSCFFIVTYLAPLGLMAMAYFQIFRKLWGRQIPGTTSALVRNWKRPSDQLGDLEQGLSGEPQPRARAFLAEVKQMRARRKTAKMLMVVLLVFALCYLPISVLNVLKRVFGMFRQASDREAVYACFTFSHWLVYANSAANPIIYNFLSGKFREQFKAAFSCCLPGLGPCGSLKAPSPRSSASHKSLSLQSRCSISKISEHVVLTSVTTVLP

Orexin receptor type 2 = biological target: T2, Orexin receptor type 2 (Homo sapiens, UniProt O43614); assay: Antagonist activity at human OX2R expressed in CHO cells assessed as inhibition of calcium mobilization by FLIPR assay; assay type: functional, cell-based
T2 sequence (O43614 whole entry): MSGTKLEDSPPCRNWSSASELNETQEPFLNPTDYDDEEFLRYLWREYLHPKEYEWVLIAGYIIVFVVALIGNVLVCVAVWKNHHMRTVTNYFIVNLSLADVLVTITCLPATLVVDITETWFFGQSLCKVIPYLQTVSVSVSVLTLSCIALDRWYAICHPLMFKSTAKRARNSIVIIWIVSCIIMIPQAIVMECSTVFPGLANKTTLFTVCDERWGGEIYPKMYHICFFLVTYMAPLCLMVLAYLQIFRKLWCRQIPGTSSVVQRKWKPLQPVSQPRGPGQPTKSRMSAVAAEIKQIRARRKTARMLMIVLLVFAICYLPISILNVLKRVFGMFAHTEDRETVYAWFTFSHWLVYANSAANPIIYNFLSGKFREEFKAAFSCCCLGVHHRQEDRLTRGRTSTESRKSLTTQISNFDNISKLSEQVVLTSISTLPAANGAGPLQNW
Procedure, shortened: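 CHO cells stably expressing human OX2R, loaded with fluo-3 AM calcium dye at 37 °C in 5% CO2, then washed. Antagonist added at varying concentrations before an approximate EC80 of orexin A. Ca2+ mobilization read by FLIPR; IC50 taken as concentration inhibiting 50% of the orexin A-induced calcium response.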

[2] = Ratio of drug level from brain to plasma in Wistar rat at 100 mg/kg, po after 3 hrs; assay type: ADME, organism-based; design: dose 100 mg/kg, route oral; details: read-out: BPR
Procedure, shortened: (§1)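 Male Wistar rats on 12 h light/dark cycle dosed orally at 100 mg/kg in PEG-400. Plasma and brain collected from the same animal at 3 h (±5 min). Blood drawn from caudal vena cava into EDTA and centrifuged for plasma. Brain taken after cardiac perfusion with 0.9% NaCl and homogenized in one volume cold phosphate buffer pH 7.4.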

[3] = Drug uptake in Wistar rat brain at 100 mg/kg, po after 3 hrs; assay type: ADME, organism-based; design: dose 100 mg/kg, route oral; details: read-out: Drug uptake; procedure, shortened: as §1
[4] = Plasma concentration in Wistar rat at 100 mg/kg, po after 3 hrs; assay type: ADME, organism-based; design: dose 100 mg/kg, route oral; procedure, shortened: as §1
Rattus norvegicus [5] = assay: Sleep-promoting activity in Wistar rat electroencephalographic model assessed as increase in time spent in rapid eye movement sleep at 100 mg/kg, po measured over 12 hrs relative to vehicle-treated control; assay type: functional
Procedure, shortened: (§2)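 Freely moving adult male Wistar rats carrying radiotelemetric implants recording EEG, EMG and locomotor activity in the home cage. Oral dose of 100 mg/kg in 100% PEG-400 given at the start of the dark phase. Crossover design with 12 or 16 rats per group and at least 4-day washout. Read-outs over the 12 h night versus vehicle; means ± SEM, paired t-test.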

MDR1 (human) [6] = assay: Apparent permeability across basolateral to apical side in MDCK cells expressing human MDR1; assay type: ADME, cell-based, Canis lupus familiaris; details: dog
Rattus norvegicus [7] = assay: Sleep-promoting activity in Wistar rat electroencephalographic model assessed as time spent in rapid eye movement sleep at 100 mg/kg, po measured over 12 hrs relative to total sleep time (reference value: 12.7 to 14.6%); assay type: functional; procedure, shortened: as §2
Rattus norvegicus [8] = assay: Sleep-promoting activity in Wistar rat electroencephalographic model assessed as reduction of time spent in active wake at 100 mg/kg, po measured over 12 hrs relative to vehicle-treated control; assay type: functional; design: scale not given: the % may be the effect or the level left; procedure, shortened: as §2
MDR1 (human) [9] = assay: Apparent permeability across apical to basolateral side in MDCK cells expressing human MDR1; assay type: ADME, cell-based, Canis lupus familiaris; details: dog
Rattus norvegicus [10] = assay: Sleep-promoting activity in Wistar rat electroencephalographic model assessed as increase in time spent in non-rapid eye movement sleep at 100 mg/kg, po measured over 12 hrs relative to vehicle-treated control; assay type: functional; procedure, shortened: as §2
Rattus norvegicus [11] = assay: Sleep-promoting activity in Wistar rat electroencephalographic model assessed as decrease in home cage activity at 100 mg/kg, po measured over 12 hrs relative to vehicle-treated control; assay type: functional; design: scale not given: the % may be the effect or the level left; procedure, shortened: as §2
Rattus norvegicus [12] = assay: Sleep-promoting activity in Wistar rat electroencephalographic model assessed as time spent in non-rapid eye movement sleep at 100 mg/kg, po measured over 12 hrs relative to total sleep time (reference value: 85.4 to 87.3%); assay type: functional; procedure, shortened: as §2
MDR1 (human) [13] = assay: Efflux ratio of apparent permeability […] to apical side in MDCK cells expressing human MDR1; assay type: ADME, cell-based, Canis lupus familiaris; details: dog

IC50 [1] [nM]	IC50 (Orexin receptor type 2) [nM]	Kp at 3 h [2]	concentration at 3 h [3] [nM]	concentration at 3 h [4] [nM]	SMILES	other results
16	9	0.07	136	1860	CCc1nc(Cl)c2n1CCN([C@@H](C(=O)NC)c1ccccc1)[C@H]2CCc1cccc(C(F)(F)F)c1F	–
72	10	–	–	–	CCc1nc(Cl)c2n1CCN([C@@H](C(=O)NC)c1ccccc1)[C@H]2CCc1cccc(C(F)(F)F)c1	–
431	9	–	–	–	CCc1nc(Cl)c2n1CCN([C@@H](C(=O)NC)c1ccccc1)[C@H]2COc1ccc(C(F)(F)F)cc1	–
16	8	–	–	–	CCc1nc(Cl)c2n1CCN([C@@H](C(=O)NC)c1ccccc1)[C@H]2CCc1cc(F)c(C(F)(F)F)c(F)c1	–
547	227	–	–	–	CCc1nc(Cl)c2n1CCN([C@@H](C(=O)NC)c1ccccc1)[C@@H]2CCc1ccc(C(F)(F)F)c(F)c1	–
20	18	0.08	128	1600	CCc1nc(Cl)c2n1CCN([C@@H](C(=O)NC)c1ccccc1)[C@H]2CCc1ccc(C(F)(F)F)c(Cl)c1	–
17	14	0.1	695	6770	CCc1nc(Cl)c2n1CCN([C@@H](C(=O)NC)c1ccccc1)[C@H]2CCc1ccc(C(F)(F)F)c(F)c1F	–
378	16	–	–	–	CCc1nc(Cl)c2n1CCN([C@@H](C(=O)NC)c1ccccc1)[C@H]2CCc1ccc(F)c(C(F)(F)F)c1	–
203	18	–	–	–	CCc1nc(Cl)c2n1CCN([C@@H](C(=O)NC)c1ccccc1)[C@H]2CCc1ccc(OC(F)(F)F)cc1	–
18	7	0.12	1220	9820	CCc1nc(Cl)c2n1CCN([C@@H](C(=O)NC)c1ccccc1)[C@H]2CCc1ccc(C(F)(F)F)c(F)c1	Activity (Rattus norvegicus [5]): 9%; Papp B→A (MDR1 (human) [6]): 68.8 ×10⁻⁶ cm/s; Activity (Rattus norvegicus [7]): 13.8%; Activity (Rattus norvegicus [8]): 13%; Papp A→B (MDR1 (human) [9]): 1.98 ×10⁻⁶ cm/s; Activity (Rattus norvegicus [10]): 16%; Activity (Rattus norvegicus [11]): 36%; Activity (Rattus norvegicus [12]): 86.2%; efflux ratio (MDR1 (human) [13]): 35
45	12	0.06	363	6420	CCc1nc(Cl)c2n1CCN([C@@H](C(=O)NC)c1ccccc1)[C@H]2CCc1ccc(C(F)(F)F)cc1F	–
312	4	–	–	–	CCc1nc(Cl)c2n1CCN([C@@H](C(=O)NC)c1ccccc1)[C@H]2COc1cccc(C(F)(F)F)c1	–

More lines, now with the values behind:

SMILES	IC50 [1] [nM]	IC50 (Orexin receptor type 2) [nM]	Kp at 3 h [2]	concentration at 3 h [3] [nM]	concentration at 3 h [4] [nM]	other results
CCc1nc(Cl)c2n1CCN([C@@H](C(=O)NC)c1ccccc1)[C@H]2CCc1ccc(F)c(F)c1F	30	5	0.05	18	387	–
CNC(=O)[C@@H](c1ccccc1)N1CCn2c(C3CC3)nc(Cl)c2[C@@H]1CCc1ccc(C(F)(F)F)cc1	30	–	–	–	–	–
CCc1nc(Cl)c2n1CCN([C@@H](C(=O)NC)c1ccccc1)[C@H]2CCc1ccc(C#N)cc1	3900	16	–	–	–	–
CNC(=O)[C@@H](c1ccccc1)N1CCn2c(C3CC3)nc(Cl)c2[C@@H]1CCc1ccc(OC(F)F)c(F)c1	170	2	–	–	–	–
CNC(=O)[C@@H](c1ccccc1)N1CCn2c(C3CC3)nc(Cl)c2[C@@H]1CCc1ccc(C(F)(F)F)cc1F	94	26	0.05	338	6760	–
CNC(=O)[C@@H](c1ccccc1)N1CCn2c(C3CC3)nc(Cl)c2[C@@H]1CCc1ccc(C(F)(F)F)c(F)c1	53	10	0.07	450	6800	–
CNC(=O)[C@@H](c1ccccc1)N1CCc2cc(OC)c(OC)cc2[C@@H]1CCc1ccc(C(F)(F)F)cc1 [ALMOREXANT]	–	–	–	–	–	Activity (Rattus norvegicus [5]): 38%; Activity (Rattus norvegicus [7]): 14.2%; Activity (Rattus norvegicus [8]): 20%; Activity (Rattus norvegicus [10]): 20%; Activity (Rattus norvegicus [11]): 43%; Activity (Rattus norvegicus [12]): 85.8%
CCc1nc(Cl)c2n1CCN([C@@H](C(=O)NC)c1ccccc1)[C@H]2CCc1cc(F)c(C(F)(F)F)cc1F	32	17	–	–	–	–
CCc1nc(Cl)c2n1CCN([C@@H](C(=O)NC)c1ccccc1)[C@H]2CCc1ccc(OC(F)F)cc1	74	1	–	–	–	–
